# Yeast life ext: compounds extending yeast replicative lifespan, primary screen, S. cerevisiae, OD615; S. cerevisiae growth with nicotinamide; deaD strain in restrictive glucose medium; inhibition of the nicotinamide effect, % at 10 µM; 130,000 tested, 0.68% active;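 active = inhibition above a set limit, placed 3 SD over the median of all compounds, cut at about 26% in these data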;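 also: 0% = nicotinamide-treated wells and 100% = cells grown without nicotinamide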
#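 Material: Modified budding yeast, DeaD strain | Medium: Restrictive glucose medium | Probe or stimulus: 1.5 mM nicotinamide | Dosing: Single dose 10 µM compound, 0.25% DMSO | Times: 48 h at 30 °C | Technique: OD615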
# BB579 growth dn: growth inhibitors of yeast BB579 in restrictive medium, primary screen, yeast lifespan-shortening project, S. cerevisiae. 140,000 tested, 0.51% active. AID 804, 2007. OD615, 48 h. inhibition, % at 10 µM;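 active = inhibition above a set limit, 3 SD over the mean compound inhibition, cut at about 44% in these data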
#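 Test system: DeaD yeast strain BB579 / Buffer or medium: restrictive glucose-based CSMM-D medium / Doses: single 10 µM dose / Schedule: 4 h cell preincubation, 48 h compound exposure, 30 °C humidified / Technique: culture absorbance at 615 nm / Controls: amphotericin B positive control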
# WT yeast gro inh: growth inhibition of WT strain, primary screen, mitochondrial fusion inhibitor project, WT and mutant strains, chemical genetic; mitochondrial fusion phenotypic screen; inhibition, % at 10 µM; 190,000 tested, 2.1% active; in the data active = inhibition above about 58%; tested in S. cerevisiae
# KCC2 mod: KCC2 cotransporter modulators, thallium flux, primary screen, cell-based, HEK293 KCC2, FluoZin-2 fluorescence, MLSMR; KCC2 cells, thallium flux FluoZin-2 fluorescence; Solute carrier family 12 member 5 (Homo sapiens), Q9H2X9; B-score of Tl+ flux slope (higher = more flux/activation; lower = inhibition) at 10 µM; 190,000 tested, 2.2% active;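 active = thallium flux slope and its plate-corrected score both differing from the plate sample mean at a set confidence after two filtering rounds, in either direction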;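 also: slope of fluorescence scaled to starting intensity during 10 to 20 s after thallium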
# RAM network inh: inhibitors of the yeast RAM network, primary screen, dse1pr::URA3 reporter, 5-FOA selection | S. cerevisiae dse1pr::URA3 reporter, 5-FOA growth OD615, 2 d; analog-sensitive cbk1-as2 kinase mutant strain | inhibition, % at 50 µM | 190,000 tested, 1.8% active | AID 868, 2007;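 active = inhibition above a set limit, 3 SD over mean compound inhibition, cut at about 8.4% in these data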;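 also: 0% = DMSO-only wells with no growth and 100% = 10 µM 1-NA-PP1 full growth; inhibition rescues growth on 5-FOA so higher OD means more RAM inhibition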
# Active calls of the source: *; x = no result shown. A selection: hits, their analogues and other compounds. The true share with any hit is near 5.5%.
SMILES,Yeast life ext,BB579 growth dn,WT yeast gro inh,KCC2 mod,RAM network inh
O=C(COc1ccc(Cl)cc1Cl)NCC(=O)N/N=C/c1c[nH]c2ccccc12,1.9,-18.4,-1.0,-0.317,9.8*
CC(=O)Nc1ccccc1/C=C/c1ccc2c(C)cc(C)c(O)c2n1,-1.1,-19.3,77.3*,0.139,-0.2
COc1ccccc1CNC(=O)C(CCSC)NS(=O)(=O)c1ccc2c(c1)oc(=O)n2C (configuration not stated),86.6*,-8.5,-16.7,x,0.1
COc1cccc(-c2nnc3sc(C4CCCCC4)nn23)c1,-13.9,-7.0,-10.7,-0.191,-2.5
O=C(O)c1sc2cc(C(F)(F)F)cnc2c1-c1cccs1,x,x,7.4,-0.0667,2.3
O=C(COC(=O)[C@H](Cc1c[nH]c2ccccc12)NC(=O)c1cccs1)NCc1ccccc1,-4.5,-21.4,0.9,-2.08,3.4
Cc1cc(C)c[n+](C(C)C(=O)c2ccc(-c3ccccc3)cc2)c1 (configuration not stated),-5.9,7.8,-0.4,-3.06,0.1
COc1cc2c(cc1OC)CN(C(=S)Nc1ccc(C)cc1C)CC2,-2.8,-17.4,6.9,-0.713,1.2
CC(=O)[C@H]1[C@H](c2cccc(Cl)c2)C(C#N)(C#N)[C@@H]2c3ccccc3C=CN21,44.7*,-39.3,-21.5,0.626,1.1
CSc1ccc(S(=O)(=O)NCCCOC(C)C)cc1,x,x,2.4,0.524,-1.4
C=CCN=c1scc(-c2ccccc2)n1/N=C/c1ccccn1,-5.5,4.5,75.3*,-4.12*,-0.5
O=C(Nc1ccc(Cc2ccc(NC(=O)C3CC3)c(O)c2)cc1O)C1CC1,-16.1,-42.0,-15.5,0.0692,1.0
COc1cc(OC)nc(Oc2ccccc2C(=O)Oc2ccc(C)cc2)n1,1.4,-105.0,63.2,-1.74,9.5*
Cn1c(C(=O)N2CCN(c3cccc(C(F)(F)F)c3)CC2)cc2sccc21,-5.3,-48.8,71.5*,1.63,3.5
CCCn1c(CN(Cc2ccccc2)Cc2ccccc2)nc2c1c(=O)n(C)c(=O)n2C,-8.2,-1.2,77.2*,-1.28,1.3
COc1ccc(S(=O)(=O)N2CCC(C(=O)N3CCc4ccccc4C3)CC2)cc1,-8.8,-16.1,7.1,-3.96*,2.4
O=C(O)CSCCOc1ccc(OCCSCC(=O)O)cc1,-1.1,-0.1,-0.4,0.716,0.0
COc1ccc(C(=O)CSc2nnc(C(CO)NC(=O)c3ccc(OC)cc3)n2C)cc1 (configuration not stated),-10.6,-20.2,2.0,-0.924,10.7*
c1cncc(CNc2ncnc3sc4c(c23)CCC4)c1,x,x,-2.1,-0.458,1.0
Cc1ccc(O)c(C(=O)c2cc(C(=O)NCCc3ccccc3)c(=O)n(CCc3ccccc3)c2)c1,2.6,-18.5,-13.9,-0.6,8.9*
COc1ccc(-c2csc(-c3ccccc3)n2)c(OC)c1,x,x,72.7*,-0.0296,2.6
O=C(Oc1ccccc1/C=C\C(=O)c1cc2ccccc2o1)c1ccccc1,0.1,-20.4,34.3,0.142,8.2
Cc1ccc(N(CC(=O)NCCSCc2ccco2)S(=O)(=O)c2ccc(F)cc2)cc1,x,x,13.2,-1.82,3.8
N#Cc1c(NC(NC(=O)c2ccco2)C(=O)c2ccccc2)sc2c1CCCC2 (configuration not stated),-1.9,-40.7,61.6*,-0.47,3.5
Fc1cccc(-c2cc3nc4c(c(N5CCN(c6cnccn6)CC5)n3n2)CCCC4)c1,x,x,x,0.66,x
SMILES,Yeast life ext,BB579 growth dn,WT yeast gro inh,KCC2 mod,RAM network inh
COC(=O)Cn1c(=NC(=O)c2cc(-c3cccs3)nc3ccccc23)sc2cc(S(N)(=O)=O)ccc21,3.4,-35.1,-9.2,1.88,6.9
C=CCn1c(SCC(=O)NC(=O)NCc2ccco2)nc2sc(C)c(C)c2c1=O,-14.0,-50.1,-6.7,x,2.9
NC(=O)c1ccc(NC(=O)CCCN2C(=O)c3ccccc3C2=O)cc1,-8.2,-42.6,63.2*,0.546,0.4
O=C(Nc1ccc(N2CCCCC2)cc1)c1ccccn1,x,x,60.6*,-0.58,-0.4
CC(C)CCN1C(=O)c2ccc(C(=O)NCC3CCCO3)cc2C1=O (configuration not stated),-8.5,4.7,-27.3,0.329,1.5
COc1ccnc(Oc2ccc(F)cc2)c1C(=O)N/C=N/OCc1ccccc1,x,x,3.1,-0.894,0.1
CC(=O)/C=C/n1c(=S)oc2ccccc21,39.4*,20.8,5.0,0.883,-1.1
CC1(C)CC(=O)C(C(c2cccc([N+](=O)[O-])c2)C2C(=O)CC(C)(C)CC2=O)C(=O)C1,27.2*,-46.6,-5.9,0.352,-1.1

# Screens from PubChem BioAssay.
